Experimental data collected from several papers.
Protocols differ between the studies behind these lines.
Target: Serine/threonine-protein kinase ULK1 (ULK1, Homo sapiens, UniProt O75385)
Sequence (O75385 1-1050, as in one of the studies): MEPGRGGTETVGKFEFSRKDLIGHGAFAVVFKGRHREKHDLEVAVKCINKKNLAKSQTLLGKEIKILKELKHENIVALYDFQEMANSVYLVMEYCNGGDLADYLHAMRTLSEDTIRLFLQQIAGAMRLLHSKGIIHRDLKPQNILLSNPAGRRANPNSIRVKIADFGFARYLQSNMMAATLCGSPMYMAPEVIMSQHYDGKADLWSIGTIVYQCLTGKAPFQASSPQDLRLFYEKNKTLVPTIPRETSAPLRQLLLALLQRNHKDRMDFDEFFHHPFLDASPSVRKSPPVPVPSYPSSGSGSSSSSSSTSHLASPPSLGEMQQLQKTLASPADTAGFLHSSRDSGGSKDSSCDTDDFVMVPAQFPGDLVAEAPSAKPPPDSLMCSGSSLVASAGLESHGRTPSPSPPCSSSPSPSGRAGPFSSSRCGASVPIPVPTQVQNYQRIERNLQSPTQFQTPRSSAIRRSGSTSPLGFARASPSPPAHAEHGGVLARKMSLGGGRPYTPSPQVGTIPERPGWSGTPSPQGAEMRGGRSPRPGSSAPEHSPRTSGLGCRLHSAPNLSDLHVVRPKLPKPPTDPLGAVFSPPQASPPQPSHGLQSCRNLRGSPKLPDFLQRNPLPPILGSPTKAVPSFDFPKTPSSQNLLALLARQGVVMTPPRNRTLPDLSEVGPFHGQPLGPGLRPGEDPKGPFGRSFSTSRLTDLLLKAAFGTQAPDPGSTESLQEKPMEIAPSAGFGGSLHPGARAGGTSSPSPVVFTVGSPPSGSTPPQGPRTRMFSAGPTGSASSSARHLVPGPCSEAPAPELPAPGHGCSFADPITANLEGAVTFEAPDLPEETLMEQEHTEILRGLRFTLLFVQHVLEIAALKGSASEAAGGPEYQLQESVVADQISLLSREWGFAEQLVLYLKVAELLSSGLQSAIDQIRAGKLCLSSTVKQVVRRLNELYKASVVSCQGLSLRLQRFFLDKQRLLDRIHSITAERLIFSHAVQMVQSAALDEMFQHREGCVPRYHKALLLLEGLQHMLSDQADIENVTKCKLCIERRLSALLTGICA

| SMILES | effect on | action | method | tested at | endpoint | result |
| --- | --- | --- | --- | --- | --- | --- |
| Cc1nc(Cc2cccc(C(F)(F)F)c2)sc1-c1ccc(C(N)=O)nc1 | cell-free assay | – | competition with immobilised ligand | 1 µM | remaining binding | 100% |
| COc1cc(/C=C/C(=O)CC(=O)/C=C/c2ccc(O)c(OC)c2)ccc1O | enzyme activity | inhibitor | – | 1 µM | activity vs control | 88% |
| FC(F)(F)Oc1cccc(-c2cnc3ccc(-c4ccncc4)nn23)c1 | enzyme activity | inhibitor | radiometric | 1 µM | activity vs control | 114% |
| N#Cc1ccc(Nc2ccc3[nH]c(=O)[nH]c3c2)c(Cl)c1 | cell-free assay | – | competition with immobilised ligand | 1 µM | remaining binding | 81% |
| N#CCCc1ccc2c(c1)-c1[nH]c3ccc([N+](=O)[O-])cc3c1CC(=O)N2 | cell-free assay | – | – | 0.5 µM | remaining signal | 94.2% |
| Cc1nn(CC(F)(F)F)cc1Nc1ncc(Br)c(NCc2ccc(S(N)(=O)=O)cc2)n1 | enzyme activity | inhibitor | radiometric | 1 µM | remaining activity | 77% |
| CN1CC(Oc2cnc(C#N)cc2-c2ccn3nc(NC(=O)C4CC4)cc3c2)C1 | enzyme activity | inhibitor | – | 1 µM | inhibition | -1% |
| NS(=O)(=O)c1cc(NC(=O)C2(c3ccccc3Cl)CC2)ccc1Oc1cccc(Cl)c1 | cell-free assay | – | competition with immobilised ligand | 1 µM | remaining binding | 89% |
| O=C1Nc2ccc(Cl)cc2C1=Cc1cc(Cl)c(O)c(Cl)c1 | cell-free assay | – | – | 0.5 µM | remaining signal | 95% |
| COc1cccc2c(NCc3ccccc3)nc(-n3c(N)nc4ccccc43)nc12 | target engagement in cells | inhibitor | chemoproteomics | 20 mM | inhibition | -8.3% |
| Brc1cnc(Nc2cccc(CN3CCOCC3)c2)nc1NCCc1c[nH]cn1 | enzyme activity | inhibitor | radiometric | 1 µM | remaining activity | 3% |
| COc1ccc(Nc2ncc(C(F)(F)F)c(NC3CC3)n2)cc1OC | thermal stability | – | DSF | 10 µM | ΔTm | 9.5 °C |
| Cc1nn(CC(F)(F)F)cc1Nc1ncc(C2CC2)c(NCCCNC(=O)C2CCC2)n1 | enzyme activity | inhibitor | radiometric | 1 µM | remaining activity | 58% |
| Cc1c(C(=O)O)cc(-c2ccc(C3CCNCC3)cc2)c2ccc(-c3ccc(C(F)(F)F)cc3)cc12 | binding | – | competition with immobilised ligand | 1 µM | remaining binding | 100% |
| Cc1nn(CC(F)(F)F)cc1Nc1ncc(C2CC2)c(NCc2ccc(S(N)(=O)=O)cc2)n1 | enzyme activity | inhibitor | radiometric | 1 µM | remaining activity | 106% |
| CCc1ccccc1C(=O)Nc1n[nH]c2c(C)c(F)c(C3C(C#N)=C(C)N(C)C(C)=C3C#N)cc12 | cell-free assay | – | competition with immobilised ligand | 1 µM | remaining binding | 29% |
| O=C(NCCCNc1ccnc(Nc2cccc(NC(=O)N3CCCC3)c2)n1)C1CCC1 | enzyme activity | inhibitor | radiometric | 1 µM | remaining activity | 75% |
| COc1ccc(COc2ccc(Cc3cnc(N)nc3N)cc2OC)cc1 | cell-free assay | – | – | 0.5 µM | remaining signal | 99.7% |
| c1cc(CN2CCOCC2)cc(Nc2ncc(C3CC3)c(NCCc3c[nH]cn3)n2)c1 | enzyme activity | inhibitor | radiometric | 1 µM | remaining activity | 24% |
| CCC(=N\O)/C(C)=C/c1ccc(F)cc1 | cell-free assay | – | competition with immobilised ligand | 1 µM | remaining binding | 85% |
| O=C(NCCCNc1nc(Nc2cccc(NC(=O)N3CCCC3)c2)ncc1Br)C1CCC1 | enzyme activity | inhibitor | radiometric | 1 µM | remaining activity | 2% |
| COc1cccc(CNC(=O)c2nc3scc(COCc4ccc(C(=O)O)cc4)c3c(=O)[nH]2)c1 | cell-free assay | – | competition with immobilised ligand | 1 µM | remaining binding | 74% |
